In brackets after ≈: the same amount, converted by molar mass.
Tests used:
HCC 2998 = test: Growth inhibition of human HCC2998 cells after 48 hrs by sulforhodamine B assay; assay type: functional; conditions: HCC 2998, 48 h
Method in brief: (§1)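 NCI 60 human cancer cell line screen run at the National Cancer Institute. Cells had 48 h continuous exposure, and proliferation was read by sulforhodamine B staining. GI50 (50% growth inhibition) was taken from dose–response curves.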

KM12 = test: Growth inhibition of human KM12 cells after 48 hrs by sulforhodamine B assay; assay type: functional; conditions: KM12, 48 h; method in brief: as §1
UACC-62 = test: Growth inhibition of human UACC62 cells after 48 hrs by sulforhodamine B assay; assay type: functional; conditions: UACC-62, 48 h
Method in brief: (§2)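 Tested in the NCI 60 human cancer cell line panel. Cells were exposed continuously for 48 h and proliferation was read by sulforhodamine B staining. GI50 (concentration for 50% growth inhibition), TGI (total growth inhibition) and LC50 were taken from dose–response curves.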

SK-OV-3 = test: Growth inhibition of human SKOV3 cells after 48 hrs by sulforhodamine B assay; assay type: functional; conditions: SK-OV-3, 48 h; method in brief: as §2
A498 = test: Growth inhibition of human A498 cells after 48 hrs by sulforhodamine B assay; assay type: functional; conditions: A498, 48 h; method in brief: as §1
CAKI-1 = test: Growth inhibition of human Caki1 cells after 48 hrs by sulforhodamine B assay; assay type: functional; conditions: CAKI-1, 48 h; method in brief: as §1
Mus musculus = test: Toxicity in DBA2 mouse assessed as change in body weight at 75 mg/kg, ip QD administered on alternate days for 17 days measured on day 23 relative to control; assay type: organism-based; set-up: dose 75 mg/kg, route intraperitoneal; conditions: in vivo, 408 h
Method in brief: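 Healthy female DBA2 mice, 5–7 weeks old, five per group, received 75 mg/kg ip on days 1, 5, 9, 13 and 17. Vehicle was PET (PEG400/ethanol/Tween 80, 6:3:1), 5% glucose and DMSO, with final ethanol 15% and DMSO 10%. Controls received 100 µL vehicle. Body weight was measured every other day. At sacrifice on day 23, blood counts (hematocrit, WBC, granulocytes, platelets) and liver, kidney and spleen appearance and weight were assessed.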

[1] = Solubility of the compound in water by multiscreen solubility; assay type: physicochemical
Method in brief: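 Aqueous solubility was measured with a modified Multiscreen Solubility filter-plate protocol. The assay ceiling is 500 µM, and two independent experiments were run.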

CCRF-CEM = test: Growth inhibition of human CCRF-CEM cells after 48 hrs by sulforhodamine B assay; assay type: functional; method in brief: as §1

SMILES: COc1ccc(/C=C(/C(C)=O)c2cc(OC)c(OC)c(OC)c2)cc1O
- GI50 (HCC 2998): 1320 nM
- TGI (HCC 2998; read-out: pTGI (converted)): 11500 nM
- GI50 (KM12): 112 nM
- TGI (KM12; read-out: pTGI (converted)): 1950 nM
- GI50 (UACC-62): 151 nM
- TGI (UACC-62; read-out: pTGI): > 100000 nM
- GI50 (SK-OV-3): 417 nM
- TGI (SK-OV-3; read-out: pTGI): > 100000 nM
- GI50 (A498): 67.6 nM
- TGI (A498; read-out: pTGI (converted)): 550 nM
- GI50 (CAKI-1): 186 nM
- TGI (CAKI-1; read-out: pTGI (converted)): 19500 nM
- Activity (Mus musculus): Non-toxic
- solubility [1]: 456 µM (≈ 163 µg/mL)
- GI50 (CCRF-CEM): 398 nM
- TGI (CCRF-CEM; read-out: pTGI): > 100000 nM

Source: ChEMBL document CHEMBL1765023, “Acetyl analogs of combretastatin A-4: synthesis and biological studies” (Bioorg Med Chem, 2011)
